Measurements: ChEMBL document CHEMBL1123677, “Structure-activity studies of 5-[[4-(4,5-dihydro-2-oxazolyl) phenoxy]alkyl]-3-methylisoxazoles: inhibitors of picornavirus uncoating” (J Med Chem, 1987)
In brackets after ≈: the same amount, converted by molar mass. Activity calls are given as the source filed them. No cut-off for these calls is given here.

What was measured:
[1] = tested on: rhinovirus A2; test: Tested for antirhinoviral activity against the rhinovirus serotype 2; assay type: functional, human rhinovirus type 2; details: Rhinovirus A
Method in brief: (§1)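 Selected compounds were tested across a 15-serotype rhinovirus panel: the five secondary serotypes plus 10 more. An MIC was recorded for each serotype. MIC80, the concentration inhibiting 80% of serotypes tested, was also derived from this panel.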

[2] = tested on: rhinovirus B86; test: Tested for antirhinoviral activity against the rhinovirus serotype 86; assay type: functional; details: Rhinovirus B; method in brief: as §1
[3] = tested on: rhinovirus A2; test: Antirhinovirus activity was assessed and the maximum testable concentration that causes no apparent effects on the cell monolayers was determined against HRV-2 virus in vitro.; assay type: functional, human rhinovirus type 2
[4] = Partition coefficient (logP); assay type: physicochemical; details: octanol/water
[5] = tested on: rhinovirus A67; test: Tested for antirhinoviral activity against the rhinovirus serotype 67; assay type: functional; details: Rhinovirus A; method in brief: as §1
[6] = tested on: Human rhinovirus sp.; test: Mean of MIC's was determined for the five types of virus like HRV-2, HRV-1A,HRV-22,HRV-41 and HRV-50; assay type: functional
Method in brief: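 MIC measured by plaque reduction against HRV-2 first. The value is the mean of the MICs across these five serotypes.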

[7] = tested on: human rhinovirus (15-serotype panel); test: Antirhinovirus activity was determined by the ability to inhibit the growth of 80% of a panel of 15 human rhinovirus serotypes
[8] = tested on: rhinovirus A2; test: Antiviral activity determined by ability to inhibit the HRV-2( human rhinovirus type -2) virus by plaque reduction assay in vitro; assay type: functional; details: Rhinovirus A
Method in brief: (§2)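 Plaque reduction assay against human rhinovirus type 2 (HRV-2), following an earlier reported method. The value is the MIC, the minimum inhibitory concentration.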

[9] = tested on: rhinovirus B14; test: Tested for antirhinoviral activity against the rhinovirus serotype 14; assay type: functional, human rhinovirus type 14; details: Rhinovirus B; method in brief: as §1
[10] = tested on: rhinovirus A21; test: Tested for antirhinoviral activity against the rhinovirus serotype 21; assay type: functional; details: Rhinovirus A; method in brief: as §1
[11] = tested on: rhinovirus A1B; test: Tested for antirhinoviral activity against the rhinovirus serotype 1B; assay type: functional, human rhinovirus type 1b; details: Rhinovirus A; method in brief: as §1
[12] = tested on: Human rhinovirus 1A; test: Tested for antirhinoviral activity against the rhinovirus serotype 1A; assay type: functional; method in brief: as §1
[13] = tested on: rhinovirus A89; test: Tested for antirhinoviral activity against the rhinovirus serotype 89; assay type: functional, human rhinovirus type 89; details: Rhinovirus A; method in brief: as §1
[14] = tested on: rhinovirus A22; test: Tested for antirhinoviral activity against the rhinovirus serotype 22; assay type: functional; details: Rhinovirus A; method in brief: as §1
[15] = tested on: rhinovirus A15; test: Tested for antirhinoviral activity against the rhinovirus serotype 15; assay type: functional; details: Rhinovirus A; method in brief: as §1
[16] = tested on: rhinovirus A41; test: Tested for antirhinoviral activity against the rhinovirus serotype 41; assay type: functional; details: Rhinovirus A; method in brief: as §1
[17] = tested on: rhinovirus A50; test: Tested for antirhinoviral activity against the rhinovirus serotype 50; assay type: functional; details: Rhinovirus A; method in brief: as §1
[18] = tested on: rhinovirus B6; test: Tested for antirhinoviral activity against the rhinovirus serotype 6; assay type: functional; details: Rhinovirus B; method in brief: as §1
[19] = tested on: rhinovirus A30; test: Tested for antirhinoviral activity against the rhinovirus serotype 30; assay type: functional; details: Rhinovirus A; method in brief: as §1
[20] = tested on: rhinovirus A25; test: Tested for antirhinoviral activity against the rhinovirus serotype 25; assay type: functional; details: Rhinovirus A; method in brief: as §1
[21] = tested on: rhinovirus A2; test: Antirhinovirus activity was determined by the ability to inhibit the HRV-2( human rhinovirus type -2) virus by plaque reduction assay in vitro; IA is inactive; assay type: functional, organism-based; method in brief: as §2

Row | SMILES | MIC [1] [µM] | MIC [2] [µM] | logP [4] | MIC [5] [µM] | MIC [6] [µM] | MIC80 [7] [µM] | MIC [8] [µM] | MIC [9] [µM] | MIC [10] [µM] | MIC [11] [µM] | MIC [12] [µM] | MIC [13] [µM] | MIC [14] [µM] | MIC [15] [µM] | MIC [16] [µM] | MIC [17] [µM] | MIC [18] [µM] | MIC [19] [µM] | MIC [20] [µM] | MTL [3] [µM] | other results
1 | Cc1cc(CCCCOc2ccc(C3=NCCO3)cc2Cl)on1 |  |  |  |  | 1 (≈ 0.335 µg/mL) | 3.6 (≈ 1.21 µg/mL) | 0.2 (≈ 0.067 µg/mL) |  |  |  |  |  |  |  |  |  |  |  |  | 9.3 | 
2 | Cc1cc(CCCCCOc2ccc(C3=NCCO3)cc2C=O)on1 |  |  |  |  | > 2.3 |  | 1.4 (≈ 0.479 µg/mL) |  |  |  |  |  |  |  |  |  |  |  |  | 2.3 | 
3 | Cc1cc(CCCCCOc2ccc(C3=NCCO3)c(Cl)c2)on1 |  |  |  |  | 6.5 (≈ 2.27 µg/mL) | 7 (≈ 2.44 µg/mL) | 0.4 (≈ 0.14 µg/mL) |  |  |  |  |  |  |  |  |  |  |  |  | 25 | 
4 | Cc1cc(CCCCCOc2ccc(C3=NCCO3)cc2C(C)C)on1 |  |  |  |  | > 50 |  | 0.2 (≈ 0.0713 µg/mL) |  |  |  |  |  |  |  |  |  |  |  |  | 2.2 | 
5 | Cc1cc(CCCCCOc2ccc(C3=NCCO3)cc2N)on1 |  |  | 2.83 |  | 7 (≈ 2.31 µg/mL) |  | 0.91 (≈ 0.3 µg/mL) |  |  |  |  |  |  |  |  |  |  |  |  | 19 | 
6 | CCC(=O)Nc1cc(C2=NCCO2)ccc1OCCCCCc1cc(C)no1 |  |  |  |  |  |  | 7.3 (≈ 2.81 µg/mL) |  |  |  |  |  |  |  |  |  |  |  |  | 16 | 
7 | Cc1cc(CCCCCOc2ccc(C3=NCCO3)c(C)c2)on1 |  |  |  |  | > 18 | 15 (≈ 4.93 µg/mL) | 0.41 (≈ 0.135 µg/mL) |  |  |  |  |  |  |  |  |  |  |  |  | 19 | 
8 | Cc1cc(CCCCCOc2ccc(C3=NCCO3)cc2C(=O)O)on1 |  |  |  |  |  |  |  |  |  |  |  |  |  |  |  |  |  |  |  |  | MIC [21]: inactive

More lines, in order of falling MIC [8], values ahead:

Row | MIC [1] [µM] | MIC [2] [µM] | logP [4] | MIC [5] [µM] | MIC [6] [µM] | MIC80 [7] [µM] | MIC [8] [µM] | MIC [9] [µM] | MIC [10] [µM] | MIC [11] [µM] | MIC [12] [µM] | MIC [13] [µM] | MIC [14] [µM] | MIC [15] [µM] | MIC [16] [µM] | MIC [17] [µM] | MIC [18] [µM] | MIC [19] [µM] | MIC [20] [µM] | SMILES | MTL [3] [µM] | other results
9 | 0.1 (≈ 0.0356 µg/mL) | 6.5 (≈ 2.32 µg/mL) | 3.28 | 0.6 (≈ 0.214 µg/mL) | 1.1 (≈ 0.392 µg/mL) | 5.1 (≈ 1.82 µg/mL) | 0.1 (≈ 0.0356 µg/mL) | 7.3 (≈ 2.6 µg/mL) | 5.3 (≈ 1.89 µg/mL) | 0.3 (≈ 0.107 µg/mL) | 2.2 (≈ 0.784 µg/mL) | 2 (≈ 0.713 µg/mL) | 0.1 (≈ 0.0356 µg/mL) | 0.4 (≈ 0.143 µg/mL) | 2.9 (≈ 1.03 µg/mL) | 0.2 (≈ 0.0713 µg/mL) | 5.1 (≈ 1.82 µg/mL) | 0.3 (≈ 0.107 µg/mL) | 2.2 (≈ 0.784 µg/mL) | CC(=O)c1cc(C2=NCCO2)ccc1OCCCCCc1cc(C)no1 | 6.5 | 
10 | 0.08 (≈ 0.0284 µg/mL) | 2.1 (≈ 0.744 µg/mL) | 4.93 | 1.1 (≈ 0.39 µg/mL) | 1.1 (≈ 0.39 µg/mL) | 2.1 (≈ 0.744 µg/mL) | 0.08 (≈ 0.0284 µg/mL) | 3.4 (≈ 1.21 µg/mL) | 0.4 (≈ 0.142 µg/mL) | 0.1 (≈ 0.0354 µg/mL) | 1.4 (≈ 0.496 µg/mL) | 0.6 (≈ 0.213 µg/mL) | 0.5 (≈ 0.177 µg/mL) | 1.6 (≈ 0.567 µg/mL) | 3.4 (≈ 1.21 µg/mL) | 0.4 (≈ 0.142 µg/mL) | 1.7 (≈ 0.603 µg/mL) | 0.8 (≈ 0.284 µg/mL) | 3.4 (≈ 1.21 µg/mL) | C=CCc1cc(C2=NCCO2)ccc1OCCCCCc1cc(C)no1 | 8.8 | 
11 | 0.06 (≈ 0.0205 µg/mL) | 1.9 (≈ 0.651 µg/mL) | 4.71 | 0.3 (≈ 0.103 µg/mL) | 1.8 (≈ 0.616 µg/mL) | 2 (≈ 0.685 µg/mL) | 0.06 (≈ 0.0205 µg/mL) | 1.1 (≈ 0.377 µg/mL) | 0.04 (≈ 0.0137 µg/mL) | 0.09 (≈ 0.0308 µg/mL) | 2 (≈ 0.685 µg/mL) | 0.07 (≈ 0.024 µg/mL) | 0.1 (≈ 0.0342 µg/mL) | 0.4 (≈ 0.137 µg/mL) | 6.7 (≈ 2.29 µg/mL) | 0.1 (≈ 0.0342 µg/mL) | 3.2 (≈ 1.1 µg/mL) | 0.1 (≈ 0.0342 µg/mL) | 4 (≈ 1.37 µg/mL) | CCc1cc(C2=NCCO2)ccc1OCCCCCc1cc(C)no1 | 9.1 | 
12 | 0.05 (≈ 0.0182 µg/mL) | 1.7 (≈ 0.619 µg/mL) | 4.59 | 0.2 (≈ 0.0729 µg/mL) | 1 (≈ 0.364 µg/mL) | 2 (≈ 0.729 µg/mL) | 0.06 (≈ 0.0219 µg/mL) | 2 (≈ 0.729 µg/mL) | 0.05 (≈ 0.0182 µg/mL) | 0.08 (≈ 0.0292 µg/mL) | 0.8 (≈ 0.292 µg/mL) | 0.02 (≈ 0.00729 µg/mL) | 0.05 (≈ 0.0182 µg/mL) | 0.2 (≈ 0.0729 µg/mL) | 2 (≈ 0.729 µg/mL) | 2 (≈ 0.729 µg/mL) | 0.3 (≈ 0.109 µg/mL) | 0.09 (≈ 0.0328 µg/mL) | 0.9 (≈ 0.328 µg/mL) | Cc1cc(CCCCCOc2ccc(C3=NCCO3)cc2C(F)F)on1 | 17 | 
